# aDG glyco act – alpha-DG glycosylation activation | AID 624168 | Pro5-aDG cells, alpha-DG glycosylation AlphaScreen (IIH6); 0% Pro5, 100% B10-LARGE cell signal | actives 0.22% (n = 360,000) | activation, % at 10 µM;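 active = activation of at least 8% versus controls, or a plate z-score of at least 8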;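 also: Pro5 are CHO cells carrying HIG-tagged alpha-DG that lacks glycosylation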
# procasp3 activ – activates human procaspase-3. activation, % at 8.5 µM. recombinant procaspase-3 D3A, Ac-DEVD-pNA absorbance 405 nm. actives 0.11% (n = 330,000). P42574;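 active = activation above the mean of all tested compounds plus 3 SD, cut at about 21% in these data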;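 also: 0% = DMSO alone and 100% = DMSO wells spiked with extra 5 µM PC-3 D3A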
# Target sequence (P42574 whole entry D9A/D28A/D175A): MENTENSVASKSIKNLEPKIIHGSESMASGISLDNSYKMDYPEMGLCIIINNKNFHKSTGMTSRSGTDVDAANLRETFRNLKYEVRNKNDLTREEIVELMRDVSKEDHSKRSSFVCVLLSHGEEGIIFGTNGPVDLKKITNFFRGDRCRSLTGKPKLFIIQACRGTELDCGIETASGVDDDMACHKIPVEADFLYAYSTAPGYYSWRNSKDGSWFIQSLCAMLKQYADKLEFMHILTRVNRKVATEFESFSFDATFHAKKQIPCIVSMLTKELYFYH
#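 Test system: Procaspase-3 D3A mutant, all three cleavage aspartates alanine | Dosing: Single dose, 8.5 µM nominal compound, 0.8% DMSO | Schedule: 1 h preincubation, 2 h reaction | Technique: 405 nm absorbance of p-nitroaniline, reads at 0 and 120 min | Repeats: One well per compound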
# MPTP inh – blocks calcium-induced mitochondrial swelling | isolated mouse mitochondria, Ca2+ swelling absorbance, 30 min | inhibition, % at 10 µM | actives 1.4% (n = 360,000);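 active = inhibition of 50% or more, scaled per plate between neutral and stimulator controls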;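 also: 0% = DMSO wells given calcium and 100% = 1 mM EGTA wells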
# NR3A LBD binder – modulators (binders) of human NR3A ligand-binding domain | NR3A LBD differential scanning fluorimetry, Tm shift; 0% = protein alone, 100% = glycine-bound protein | Tm shift relative to glycine control, % at 25 µM | actives 2.5% (n = 340,000) | AID 1259313;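 active = melting temperature shift of at least 10% of the positive control shift, at one fixed dose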
# proCasp7 act – activates human procaspase-7, counter-screen for procaspase-3 activators; actives 0.093% (n = 330,000); activation, % at 8.5 µM; AID 463210; recombinant procaspase-7, Ac-DEVD-pNA absorbance 405 nm; D23A/D198A/D206A triple mutant, cannot self-cleave; scale: DMSO 0, 5 µM enzyme 100;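 active = percent activation above the screen-wide mean plus 3 SD, cut at about 25% in these data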
# Target sequence (P55210 whole entry D23A/D198A/D206A): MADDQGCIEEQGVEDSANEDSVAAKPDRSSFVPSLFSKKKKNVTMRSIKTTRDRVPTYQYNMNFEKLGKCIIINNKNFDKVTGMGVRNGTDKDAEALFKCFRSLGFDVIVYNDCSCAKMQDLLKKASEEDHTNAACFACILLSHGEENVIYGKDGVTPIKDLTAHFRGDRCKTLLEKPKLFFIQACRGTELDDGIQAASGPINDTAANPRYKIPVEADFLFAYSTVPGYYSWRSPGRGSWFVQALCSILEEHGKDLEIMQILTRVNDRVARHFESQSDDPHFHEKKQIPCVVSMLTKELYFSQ
#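 buffer or medium = Zinc-free HEPES/NaCl buffer, pH 7.4 | material = Procaspase-7 triple mutant (PC-7 D3A) | input = 2 µM procaspase-7 mutant as dispensed | signal = Epi-absorbance of released pNA at 405 nm, two timepoints | timing = 1 h preincubation, 2 h reaction | replicates = singlicate compound testing | evaluation = % activation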
# Starred values were filed as active, the others as inactive; x = no result given. This is a sample that favours compounds with a hit; in the whole collection about 3.7% have one here.
SMILES,aDG glyco act,procasp3 activ,MPTP inh,NR3A LBD binder,proCasp7 act
COc1ccc(-c2noc(CCC(=O)Nc3cccc(C)c3)n2)cc1,0,4,-1,2,5
O=C1c2ccccc2NC(c2ccc(-c3ccc(C(F)(F)F)cc3)o2)N1O (stereo unspecified),0,-1,-1,23*,0
CCCNC(=O)C1(C)CCCN(Cc2ccc3c(c2)OCO3)C1 (stereo unspecified),0,x,-1,x,x
O=S(=O)(NC1CCCCC1)c1ccc(Br)cc1,0,15,2,0,-9
Cn1cc(C(=O)Nc2ccc(Cl)c(Cl)c2)cn1,0,-4,3,2,5
O=C(Nc1ccc2c(c1)OCO2)c1cc(C2CCCCN2S(=O)(=O)c2ccccc2)on1 (stereo unspecified),0,x,1,x,x
O=C(CSc1ccc(-c2nc3ccccc3[nH]2)cn1)Nc1ccc2c(c1)OCCO2,0,0,1,29*,0
Cc1ccc(C(=O)Nc2ccc(OCc3ccccc3)cc2)s1,0,7,1,15*,-7
CC1CCCCC1NC(=O)CSc1nnnn1C (stereo unspecified),0,x,0,-1,x
Cc1cccc(NC(=O)Cn2c(O)c(N=NC(=O)c3ccccc3O)c3ccccc32)c1,0,4,0,21*,-11
COc1cc(/C=N/NC(=O)c2sc(N)c(C#N)c2C)cc(Br)c1O,0,7,-1,16*,-4
CCc1nc(Nc2ccncc2)c2oc3ccccc3c2n1,0,0,0,2,-6
CC(Oc1ccccc1F)c1nnc(SCC(=O)N(c2ccccc2)C2CCS(=O)(=O)C2)o1 (stereo unspecified),0,4,-2,0,13
COc1cccc(OCCOc2ccc(/C=C3/SC(=S)NC3=O)cc2)c1,0,-14,24,10*,-20
Cc1ccccc1OCc1nc(-c2ccc(NC(=O)c3cccs3)cc2)no1,0,-14,8,20*,8
CCNC(=S)Nc1cccc(NC(=O)c2ccccc2O)c1,0,0,11,11*,-5
CCc1ccc(CNC(=O)c2ccc(OC)c(OC3CCN(C(C)C)CC3)c2)nc1,0,11,1,13*,-2
Cc1cc(O)c(NC(=S)NC(=O)c2ccc(-c3ccc(Cl)cc3)o2)cc1C,0,-18,4,30*,-28
O=C(Cn1nnc(-c2ccccc2)n1)N/N=C/c1cc([N+](=O)[O-])c(Cl)cc1Cl,0,-1,19,16*,0
COc1cc(O)c(C=Nc2ccccc2NS(=O)(=O)c2ccc(C)cc2)c(OC)c1,0,x,2,-3,x
O=[N+]([O-])c1cc(/C=N\O)ccc1Oc1ccc(F)cc1,0,2,0,16*,2
COc1ccc(Br)cc1CNC(=O)CCN1C(=O)COc2ccccc21,0,6,-2,23*,5
Nc1ccc2c(c1)C(=O)c1cc(Cl)c(Cl)cc1-2,0,x,2,41*,x
CN1CCc2c(sc(NC(=O)CS(=O)(=O)c3ccccc3)c2C(N)=O)C1,0,-6,0,18*,0
O=C(O)c1ccc(C(=O)O)c(C(=O)c2ccc(NC(=O)c3ccccc3)cc2)c1,0,8,1,-1,10
SMILES,aDG glyco act,procasp3 activ,MPTP inh,NR3A LBD binder,proCasp7 act
C/C(=N\NC(=O)Cc1c[nH]c2ccccc12)c1ccc2ccccc2c1,0,3,0,15*,9
Cc1cccc(C)c1NC(=O)CN(C)C(=O)Cc1cccc(C(F)(F)F)c1,0,9,1,12*,6
COc1ccc(C(N)=S)cc1,0,-7,0,29*,3
COCC(C)n1c(C)cc(C(=O)COC(=O)CCc2nc3ccccc3c(=O)[nH]2)c1C (stereo unspecified),0,15,-1,0,9
CCCc1nc2c(=O)n(C)c(=O)[nH]c2n1CCC,0,0,3,14*,-6
Oc1ccccc1-c1nc2c3ccccc3c3ccccc3c2[nH]1,1,-9,2,37*,9
CN(C)Cc1ncccc1Oc1nc2cc(-c3cccc(Cl)c3)sc2c(=O)n1C,2,x,-3,x,x
COc1ccc(CCC(=O)Nc2ccc(S(=O)(=O)N3CCOCC3)cc2)cc1,0,7,0,20*,4
COc1ccc(OC)c(S(=O)(=O)Nc2ccc(C(N)=O)cc2)c1,0,-5,0,2,8
O=C(COc1ccc(Br)cc1F)Nc1nnc(C2CC2)s1,0,2,0,1,11
Cc1cc(C)cc(NS(=O)(=O)c2ccc(NC(=S)NC(=O)c3cccs3)cc2)c1,1,-8,3,24*,-22
Cc1ccc(C(=O)Nc2cccc([N+](=O)[O-])c2)cc1S(=O)(=O)Nc1ccc(C(=O)O)cc1,0,1,3,7,7
COc1ccc(-c2csc(Nc3ccc(S(N)(=O)=O)cc3)n2)cc1,1,-4,0,23*,8
COC(=O)CSc1nsc(SCC(=O)OC)c1C#N,0,-2,0,-4,-2
CCCCOc1ccc(C(=O)C(CN2CCOCC2)c2ccccc2)cc1 (stereo unspecified),2,6,-4,5,17
Cc1ccc2nc(-c3ccc(NC(=O)CN(c4ccccc4C)S(C)(=O)=O)cc3)sc2c1,4,-2,2,15*,22
Cc1ccc(C(O)c2ncc(-c3ccc(C(F)(F)F)cc3)[nH]2)cc1F (stereo unspecified),1,x,7,x,x
O=C(/C=C/c1ccc2c(c1)OCCCO2)c1ccc2ccccc2c1O,0,2,2,32*,10
Cc1ccc(-c2cc(C(=O)N/N=C/C=C/c3ccccc3)n[nH]2)s1,0,-3,9,19*,0
COC(=O)[C@H](CC(C)C)NC(=O)/C=C/[C@H]1O[C@@H](n2ccc(=O)[nH]c2=O)[C@H](O)[C@@H]1O,0,x,0,x,x
O=C(C[C@H]1C/C=C\CC[C@H](Cc2ccc(F)cc2)C(=O)OC[C@@H]2CCCN2C1=O)N[C@H](CO)Cc1ccccc1,0,-4,0,-1,-1
Cc1[nH]c2ccccc2c1/C=N/NC(=O)c1cccc(Br)c1,0,0,0,16*,4
O=C1N=c2ccccc2=C1c1sc(Nc2cccc(O)c2)nc1O,0,-8,2,25*,2
Cc1cccc(NC(=S)NCCN2CCOCC2)c1,0,7,0,-1,7
COC(=O)c1ccc(/C=N/Nc2nc(-c3ccc(C)cc3)cs2)cc1,0,0,9,3,-15
Cc1cc(C)cc(N(CC(=O)NCc2ccc(F)cc2)C(=O)c2snc(C(N)=O)c2N)c1,0,8,2,11*,7
C(=N\Nc1nc2ccccc2[nH]1)/c1c[nH]c2ccccc12,1,9,39,15*,-2

# Screens (PubChem BioAssay)
